A selection: hits, their analogues and other compounds. The true share with any hit is near 2.9%.
OX1R antag-1 = OX1R (HCRTR1) antagonists, primary screen, fluorescence, CHO/OX1R cells, Fluo-8 calcium, orexin A; Orexin/Hypocretin receptor type 1 (Homo sapiens), O43613; Fluo-8 calcium fluorescence; inhibition, % at 5 µM; actives 0.43% (n = 330,000);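 active = inhibition above its plate's threshold, mean inhibition of all tested compounds on the plate plus 3 SD, cut at about 37% in these data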;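 note: 0% = orexin A challenge wells and 100% = SB-334867-A antagonist wells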
Target sequence (O43613 whole entry, looked up): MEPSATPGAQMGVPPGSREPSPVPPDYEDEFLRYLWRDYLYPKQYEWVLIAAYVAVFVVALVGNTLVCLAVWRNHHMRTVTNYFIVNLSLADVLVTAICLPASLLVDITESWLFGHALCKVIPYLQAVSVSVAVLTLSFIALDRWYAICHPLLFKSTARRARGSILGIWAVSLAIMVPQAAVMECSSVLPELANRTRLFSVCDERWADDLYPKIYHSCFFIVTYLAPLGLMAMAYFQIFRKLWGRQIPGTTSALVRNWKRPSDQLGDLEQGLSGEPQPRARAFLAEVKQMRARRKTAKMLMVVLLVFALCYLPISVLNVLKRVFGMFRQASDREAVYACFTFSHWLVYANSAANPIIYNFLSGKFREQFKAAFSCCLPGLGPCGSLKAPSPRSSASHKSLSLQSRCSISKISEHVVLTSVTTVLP
OX1R antag-2 = antagonists of human orexin 1 receptor (OX1R). inhibition, % at 6.6 µM. actives 1.8% (n = 330,000). OX1R-expressing cells, FRET antagonist read-out; in the data active = inhibition mostly above about 38%, no sharp cut-off; inactive = mostly below about 40%;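 note: 0% = agonist challenge alone and 100% = reference antagonist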
CHO-K1 Ca antag = M1 antagonist counterscreen hit in parental CHO-K1 cells; inhibition, % at 3 µM; actives 0.6% (n = 360,000); ATP-induced calcium, Fluo-8 fluorescence; AID 602250;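 active = inhibition above a per-plate cutoff, the plate's mean sample inhibition plus 3 SD, cut at about 24% in these data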;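 note: 0% = DMSO plus EC80 ATP and 100% = DMSO alone without ATP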
M1 PAM parental = nonselective calcium activators in parental CHO-K1 cells, primary screen, counter-screen for M1 PAM project, cell-based, Fluo-8 calcium fluorescence, full deck, 1536-well | ATP EC20; 0% at ATP EC20, 100% at ATP max | activation, % at 3 µM | actives 0.02% (n = 360,000) | AID 602247, 2012;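 active = activation above the run cutoff, the mean activation of all test compounds plus 3 SD, cut at about 40% in these data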;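 note: peak over basal fluorescence ratio in a 140 s read after ATP addition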
CHO parental Ca = ATP-evoked calcium signal inhibitors, parental CHO, primary screen, counter-screen for OX1R antagonist project, cell-based, fluorescence, Fluo-8 calcium dye; parental CHO-K1, ATP-induced calcium, Fluo-8 fluorescence; inhibition, % at 5.6 µM; actives 0.63% (n = 330,000);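 active = inhibition above that plate's mean sample inhibition plus 3 SD, cut at about 26% in these data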;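 note: 0% = ATP-challenged DMSO wells and 100% = DMSO wells without ATP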
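Assay system: parental CHO cells; Read-out basis: percent inhibition of ATP-evoked calcium rise, normalized to controls; Benchmarks: ATP and no-ATP DMSO wells; Compound dosing: single nominal dose of 5.6 µM per compound; Signal: Fluo-8 calcium dye fluorescence; Also added: ATP as calcium-mobilizing challenge; Repeats: singlicate.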
M1 ag parental = counter-screen for M1 agonists: effect in parental CHO-K1 cells. activation, % at 3 µM. AID 602248, 2012. Fluo-8 calcium fluorescence; scaled to maximal ATP response, vehicle zero. actives 0.48% (n = 360,000); in the data active = activation above about 15%;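 note: untransfected CHO-K1 host cells lacking M1 receptor as counterscreen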
Starred values were filed as active, the others as inactive; . = no result shown.

SMILES	OX1R antag-1	OX1R antag-2	CHO-K1 Ca antag	M1 PAM parental	CHO parental Ca	M1 ag parental
CC1CCC(C(C)C)C(OC(=O)Cn2c(-c3ccc(F)cc3)[n+](C)c3ccccc32)C1 (centres undefined)	-5	15	23	-9	14	1
COc1ccc(CNC(=O)Cn2c(=O)n(CCC(=O)N3CCCCC3)c(=O)c3sccc32)cc1	-19	3	0	10	-10	2
Cc1ccnc(NS(=O)(=O)c2ccc(NC(=O)Cc3ccccc3)cc2)n1	3	8	25*	-10	-2	0
CCc1ccc(CN(C)C(=O)c2cc(COc3cccc4cnccc34)on2)cc1	51*	35	25*	-18	67*	10
CCOC(=O)c1cccc(NC(=O)CCS(=O)(=O)c2ccc(Br)s2)c1	-11	46*	-3	0	-17	1
COc1cccc(OCC(O)CN2CCC(CN3C(=O)c4cccc5cccc(c45)C3=O)CC2)c1 (centres undefined)	-22	35	0	5	-5	1
C#CCNC(=O)C1=C[C@@H](c2ccc(C(F)(F)F)cc2)[C@H](CCCO)[C@@H](OCC)O1	-12	42	-2	-9	-16	0
O=C(O)c1ccc(N2CCCS2(=O)=O)cc1	-19	31	-18	-8	-3	1
CCOC(=O)C1CCCN(S(=O)(=O)c2cccc3nsnc23)C1 (centres undefined)	-13	27	-13	2	-16	1
O=C(CC[C@H]1O[C@@H](n2cnc3c(NC(=O)c4ccccc4)ncnc32)[C@H](O)[C@@H]1O)NCCc1cc2ccccc2[nH]1	.	.	27*	-7	.	0
Clc1ccccc1CSc1nnc(-c2ccccn2)n1Cc1ccco1	24	57*	-2	16	-24	2
COc1cc2c(cc1NC(=O)c1ccccc1F)CCCC2	-23	21	-2	-2	-3	-1
COc1ccccc1C(=O)NCC(=O)OCCCOC(=O)CNC(=O)c1ccccc1OC	-25	13	-13	10	3	2
CC1C/C(=C/c2cccn2C)C(=O)/C(=C/c2cccn2C)C1 (centres undefined)	111*	0	-3	7	83*	1
COCc1c(C(=O)OCC(=O)N2c3ccccc3CC2C)oc2ccccc12 (centres undefined)	-21	50	24*	-7	-19	0
NS(=O)(=O)c1ccc(CCNCc2cc(Cl)ccc2OCc2ccccc2)cc1	-10	5	3	5	6	7
CN(C)S(=O)(=O)c1cccc(COC(=O)c2ccc(Cl)cc2O)c1	33	34	20	-15	48*	8
O=C(Cn1nc(C(=O)O)c2ccccc2c1=O)Nc1cccc(S(=O)(=O)N2CCCC2)c1	.	.	6	-3	.	4
Cc1ccc2c(c1)-c1c(cnn1CC(=O)O)CO2	-10	31	-11	20	-4	1
COc1ccc(S(=O)(=O)Nc2ccc(O)c3ccccc23)cc1	-15	43*	-8	12	-9	0
CC(=O)OCCCNc1cc(SCc2ccco2)c2nonc2c1[N+](=O)[O-]	-25	73*	1	-6	-19	0
CCc1ccc(N(C(=O)c2csnn2)C(C(=O)NC(C)(C)CC)c2cccnc2)cc1 (centres undefined)	-16	12	-6	-4	-3	0
O=c1cc(C(F)(F)F)[nH]c2c(C(F)(F)F)cccc12	0	67*	5	-9	8	15
O=C(c1ccc(Cl)c(S(=O)(=O)N2CCOCC2)c1)N1CCc2ccccc2C1	-9	6	14	-23	-23	1
Clc1ccc2nc(-c3cccc(SC4CCCCC4)c3)c(NCc3ccccc3)n2c1	-24	25	-4	-8	-30	0
SMILES	OX1R antag-1	OX1R antag-2	CHO-K1 Ca antag	M1 PAM parental	CHO parental Ca	M1 ag parental
O=C(Nc1ccccc1)Nc1ccc(S(=O)(=O)N2CCCCC2)cc1	34	43	24*	4	38*	11
CO/N=C/c1ccc(Sc2ccccc2)c([N+](=O)[O-])c1	-11	22	25*	-6	-15	-1
CC(=O)c1ccc(N=Nc2c(C)[nH][nH]c2=O)cc1	-11	43	3	0	-29	5
CCN(CC)C(=S)SCC(=O)Nc1ncc2c(n1)CC(C)(C)CC2=O	-4	12	-14	20	-3	2
CCOc1ccc(C(C)NC(=O)C2CCC2)cc1 (centres undefined)	-8	11	24*	-14	-6	0
Nc1nc(-c2cccnc2)nc2sc3c(c12)CCCC3	-10	70*	-5	11	-9	0
O=c1oc2ccccc2cc1-c1nc(-c2cccs2)cs1	3	51*	-13	18	-30	0
CN(C)CCOc1ccc(-c2c(-c3ccsc3)sc3ccccc23)cc1	48	-5	9	-11	27	0
COc1ccc(-c2sc(Nc3ccccc3)n[n+]2-c2ccc(F)cc2)cc1Br	-2	0	-7	-1	-14	0
CCOc1ccc(C2/C(=C(\O)c3cccc(OC)c3)C(=O)C(=O)N2c2ccccn2)cc1OC (centres undefined)	-10	5	-13	-14	-9	2
CC(=O)NC(c1ccco1)c1cc(Cl)c2ccccc2c1O (centres undefined)	11	28	-8	3	-15	0
O=C(COC(=O)c1ccc(F)c([N+](=O)[O-])c1)NC(=O)NCc1ccccc1	-1	33*	3	-1	-3	1
CC(NCC(=O)NC(=O)NCCC1=CCCCC1)c1ccc(S(N)(=O)=O)cc1 (centres undefined)	.	.	-1	5	.	1
Cc1cc(C2(c3ccc(O)c(C)c3)C(=O)Nc3ccccc32)ccc1O	18	13	-16	10	43*	0
CCOc1ccc(NS(=O)(=O)c2ccc(C(=O)N3CCCC(C)C3)cc2)cc1 (centres undefined)	36*	17	8	-5	52*	31*
CCC(=O)NC(c1ccco1)c1cc(Cl)c2ccccc2c1O (centres undefined)	23	50*	-14	15	-16	0
COc1ccc(OC)c(S(=O)(=O)N2CCCC(C(=O)NCCN3CCOCC3)C2)c1 (centres undefined)	-5	6	-1	3	-3	0
COc1cccc(CNC(=O)CN2C(=O)CSc3ccc(S(=O)(=O)N4CCCC4)cc32)c1	-32	11	-17	12	-31	2
C=CC[C@@H](CC(=O)N[C@@H](CO)Cc1ccccc1)C(=O)N[C@@H](COC(=O)[C@@H](CC=C)CC(=O)OC(C)(C)C)Cc1c[nH]c2ccccc12	-3	0	-3	7	-24	0
CCOc1ccc(C(C)(C)C)cc1S(=O)(=O)Nc1ccncc1	3	12	-3	11	-2	1
CN(C)C1CN(Cc2cn(Cc3cccc(C(F)(F)F)c3)nn2)S(=O)(=O)C1 (centres undefined)	.	.	-2	0	.	0

Compound activity deposited in PubChem by The Scripps Research Institute Molecular Screening Center.
